Experiments:
[1] = Cytotoxicity against HCV genotype 1b NS5A infected human HuH7 cells assessed as reduction in cell viability measured after 72 hrs by CellTiter-Glo assay; conditions: HuH7 cells infected with HCV genotype 1b NS5A
[2] = target: T1, Nonstructural protein 5A (Hepatitis C virus) (UniProt Q5L478); assay: Potency index, ratio of AV-4025 IC50 to test compound IC50 for inhibition of HCV genotype 3a NS5A infected in Huh7 cells assessed as reduction in viral replication incubated 3 days and measured by bright Glo-luciferase reporter gene assay; type: cell-based; conditions: Hepatitis C virus subtype 3a; time 3.0 day
T1 sequence (whole entry): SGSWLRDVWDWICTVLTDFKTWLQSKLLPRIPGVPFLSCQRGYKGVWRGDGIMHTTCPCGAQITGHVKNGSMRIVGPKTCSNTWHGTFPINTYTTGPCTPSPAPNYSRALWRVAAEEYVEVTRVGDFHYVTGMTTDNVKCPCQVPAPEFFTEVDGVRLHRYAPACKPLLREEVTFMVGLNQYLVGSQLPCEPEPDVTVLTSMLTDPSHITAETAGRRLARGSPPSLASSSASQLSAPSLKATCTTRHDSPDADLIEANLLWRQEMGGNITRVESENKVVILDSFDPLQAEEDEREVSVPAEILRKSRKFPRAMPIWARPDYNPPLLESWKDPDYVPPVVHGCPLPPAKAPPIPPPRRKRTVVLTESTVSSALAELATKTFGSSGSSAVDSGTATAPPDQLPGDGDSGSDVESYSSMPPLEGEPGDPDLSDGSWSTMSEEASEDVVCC

[3] = Half life in Sprague-Dawley rat at 2 mg/kg, iv measured after 24 hrs by LC-MS/MS analysis; type: ADME, organism-based; conditions: in vivo
Outline: (§1)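 Male Sprague-Dawley rats (8–10 weeks), jugular-vein catheterized and fasted 12 h with water available. Intravenous dose of 2 mg/kg given in 10% DMSO/10% Solutol/80% 0.05 M N-methylglucamine. Blood taken into EDTA at 5, 15, 30 min and 1, 2, 4, 8 and 24 h. Plasma precipitated with acetonitrile plus tolbutamide internal standard, then analysed by LC-MS/MS.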

[4] = MRTlast in Sprague-Dawley rat at 10 mg/kg, po measured after 24 hrs by LC-MS/MS analysis; type: ADME, organism-based; conditions: in vivo
Outline: (§2)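 Male Sprague-Dawley rats (8–10 weeks), jugular-vein catheterized and fasted 12 h with water available. Oral dose of 10 mg/kg given in 0.5% methyl cellulose. Blood taken into EDTA at 15, 30 min and 1, 2, 4, 8 and 24 h. Plasma protein-precipitated with acetonitrile containing tolbutamide internal standard, held at −20 °C for 15 min, centrifuged, then analysed by LC-MS/MS.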

[5] = MRTlast in Sprague-Dawley rat at 2 mg/kg, iv measured after 24 hrs by LC-MS/MS analysis; type: ADME, organism-based; conditions: in vivo
Outline: as §1

[6] = AUC (0 to infinity) in Sprague-Dawley rat at 2 mg/kg, iv measured after 24 hrs by LC-MS/MS analysis; type: ADME, organism-based; parameters: route intravenous, dose 2 mg/kg, time 24 hrs; conditions: in vivo
Outline: as §1

[7] = Cmax in Sprague-Dawley rat at 10 mg/kg, po measured after 24 hrs by LC-MS/MS analysis; type: ADME, organism-based; parameters: route oral, time 24 hrs, dose 10 mg/kg; conditions: Sprague-Dawley, in vivo, read-out: Cmax
Outline: as §2

[8] = Cmax in Sprague-Dawley rat at 2 mg/kg, iv measured after 24 hrs by LC-MS/MS analysis; type: ADME, organism-based; parameters: route intravenous, dose 2 mg/kg, time 24 hrs; conditions: in vivo
Outline: as §1

[9] = AUClast in Sprague-Dawley rat at 2 mg/kg, iv measured after 24 hrs by LC-MS/MS analysis; type: ADME, organism-based; parameters: route intravenous, time 24 hrs, dose 2 mg/kg; conditions: in vivo
Outline: as §1

[10] = MRT (0 to infinity) in Sprague-Dawley rat at 10 mg/kg, po measured after 24 hrs by LC-MS/MS analysis; type: ADME, organism-based; conditions: in vivo
Outline: as §2

[11] = Half life in Sprague-Dawley rat at 10 mg/kg, po measured after 24 hrs by LC-MS/MS analysis; type: ADME, organism-based; conditions: Sprague-Dawley, in vivo
Outline: as §2

[12] = MRT (0 to infinity) in Sprague-Dawley rat at 2 mg/kg, iv measured after 24 hrs by LC-MS/MS analysis; type: ADME, organism-based; conditions: in vivo
Outline: as §1

[13] = Tmax in Sprague-Dawley rat at 2 mg/kg, iv measured after 24 hrs by LC-MS/MS analysis; type: ADME, organism-based; conditions: in vivo
Outline: as §1

[14] = AUC (0 to infinity) in Sprague-Dawley rat at 10 mg/kg, po measured after 24 hrs by LC-MS/MS analysis; type: ADME, organism-based; parameters: route oral, time 24 hrs, dose 10 mg/kg; conditions: Sprague-Dawley, in vivo
Outline: as §2

[15] = Tmax in Sprague-Dawley rat at 10 mg/kg, po measured after 24 hrs by LC-MS/MS analysis; type: ADME, organism-based; conditions: Sprague-Dawley, in vivo, read-out: Tmax
Outline: as §2

[16] = AUClast in Sprague-Dawley rat at 10 mg/kg, po measured after 24 hrs by LC-MS/MS analysis; type: ADME, organism-based; parameters: route oral, dose 10 mg/kg, time 24 hrs; conditions: in vivo
Outline: as §2

[17] = Oral bioavailability in Sprague-Dawley rat at 10 mg/kg, po measured after 24 hrs by LC-MS/MS analysis; type: ADME, organism-based; conditions: in vivo
Outline: as §2

## COC(=O)N[C@H](C(=O)N1CCC[C@H]1c1ncc(C#CC#Cc2ccc(-c3cnc([C@@H]4CCCN4C(=O)[C@@H](NC(=O)OC)C(C)C)[nH]3)cc2)[nH]1)c1ccccc1
[1]
  CC50 at 72 h: > 10 µM

## COC(=O)N[C@H](C(=O)N1CCC[C@H]1c1ncc(-c2ccc(C#CC#Cc3cnc([C@@H]4CCCN4C(=O)[C@H](NC(=O)OC)c4ccccc4)[nH]3)c(N(C)c3ccccc3)c2)[nH]1)C(C)C
[1]
  CC50 at 72 h: > 10 µM

## COC(=O)N[C@H](C(=O)N1CCC[C@H]1c1ncc(C#CC#Cc2ccc(-c3cnc([C@@H]4CCCN4C(=O)[C@@H](NC(=O)OC)C(C)C)[nH]3)cc2-c2ccc3ccccc3c2)[nH]1)C(C)C
[1]
  CC50 at 72 h: > 10 µM

## COC(=O)N[C@H](C(=O)N1CCC[C@H]1c1ncc(-c2ccc(C#CC#Cc3cnc([C@@H]4CCCN4C(=O)[C@H](NC(=O)OC)c4ccccc4)[nH]3)c(Sc3ccccc3)c2)[nH]1)C(C)C
[1]
  CC50 at 72 h: > 10 µM

## COC(=O)N[C@H](C(=O)N1CCC[C@H]1c1ncc(-c2ccc(C#CC#Cc3cnc([C@@H]4CCCN4C(=O)[C@H](NC(=O)OC)c4ccccc4)[nH]3)c(-c3cccc(C(C)(C)C)c3)c2)[nH]1)C(C)C
[1]
  CC50 at 72 h: > 10 µM

## COC(=O)N[C@H](C(=O)N1CCC[C@H]1c1ncc(C#CC#Cc2ccc(-c3cnc([C@@H]4CCCN4C(=O)[C@@H](NC(=O)OC)C(C)C)[nH]3)cc2-c2ccc(C(C)(C)C)cc2)[nH]1)C(C)C
[1]
  CC50 at 72 h: > 10 µM

## COC(=O)NC(C(=O)N1CCC[C@H]1c1ncc(-c2ccc(C#CC#Cc3cnc([C@@H]4CCCN4C(=O)C(NC(=O)OC)C(C)C)[nH]3)cc2)[nH]1)c1ccccc1 (single isomer, unassigned)
[1]
  CC50 at 72 h: > 10 µM
[2]
  Ratio IC50: 6.8

## COC(=O)N[C@H](C(=O)N1CCC[C@H]1c1ncc(-c2ccc(C#CC#Cc3cnc([C@@H]4CCCN4C(=O)[C@H](NC(=O)OC)c4ccccc4)[nH]3)c(Oc3ccccc3)c2)[nH]1)C(C)C
[1]
  CC50 at 72 h: > 10 µM

## COC(=O)N[C@H](C(=O)N1CCC[C@H]1c1ncc(C#CC#Cc2c(F)cc(-c3cnc([C@@H]4CCCN4C(=O)[C@@H](NC(=O)OC)C(C)C)[nH]3)cc2-c2ccccc2)[nH]1)C(C)C
[1]
  CC50 at 72 h: > 10 µM

## COC(=O)N[C@H](C(=O)N1CCC[C@H]1c1ncc(-c2ccc(C#CC#Cc3cnc([C@@H]4CCCN4C(=O)[C@H](NC(=O)OC)c4ccccc4)[nH]3)c(-c3ccc(N(C)C)cc3)c2)[nH]1)C(C)C
[1]
  CC50 at 72 h: > 10 µM

## COC(=O)N[C@H](C(=O)N1CCC[C@H]1c1ncc(-c2ccc(C#CC#Cc3cnc([C@@H]4CCCN4C(=O)[C@H](NC(=O)OC)c4ccccc4)[nH]3)c(-c3ccc(N4CCN(C)CC4)cc3)c2)[nH]1)C(C)C
[1]
  CC50 at 72 h: > 10 µM

## COC(=O)N[C@H](C(=O)N1CCC[C@H]1c1ncc(-c2ccc(C#CC#Cc3cnc([C@@H]4CCCN4C(=O)[C@H](NC(=O)OC)c4ccccc4)[nH]3)c(-c3ccccc3)c2)[nH]1)C(C)C.Cl.Cl
[3]
  half-life: 72 min
[4]
  MRT last at 24 h: 2.8 h
[5]
  MRT last at 24 h: 1.2 h
[6]
  AUC(0-inf): 8330 ng·h/mL
[7]
  Cmax: 2980 ng/mL
[8]
  Cmax: 7760 ng/mL
[9]
  AUC(0-t) at 24 h: 8260 ng·h/mL
[1]
  CC50 at 72 h: > 10 µM
[10]
  MRT inf: 3.1 h
[11]
  half-life: 96 min
[12]
  MRT inf: 1.3 h
[13]
  Tmax: 4.98 min
[14]
  AUC(0-inf): 13100 ng·h/mL
[15]
  Tmax: 2 h
[16]
  AUC(0-t) at 24 h: 12600 ng·h/mL
[17]
  bioavailability: 31%

Reference: ChEMBL document CHEMBL4665875, “Synthesis, biological evaluation and in silico modeling of novel pan-genotypic NS5A inhibitors” (Bioorg Med Chem, 2020)
